Rows were chosen to be rich in hits. Some 4.7% of all compounds tested hit in one or more screens of this group.
KCC2 mod = modulators of human KCC2 chloride dependent transport; KCC2 cells, thallium flux FluoZin-2 fluorescence; AID 1456; hit rate 2.2% among 190,000; B-score of Tl+ flux slope (higher = more flux/activation; lower = inhibition) at 10 µM;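 active = thallium flux slope and its plate-corrected score both differing from the plate sample mean at a set confidence after two filtering rounds, in either direction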;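 note: slope of fluorescence scaled to starting intensity during 10 to 20 s after thallium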
MrgX1 agonist = human MrgX1 receptor agonism, primary screen; Q96LB2; MrgX1-HEK293 cells, Fluo-4 calcium fluorescence, agonist mode; hits give high values; B-score at 10 µM; hit rate 0.44% among 310,000;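 active = calcium response B-score plate-corrected fluorescence ratio at least 3 library SD, with starting fluorescence B-score inside 5 SD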
Target sequence (Q96LB2 whole entry, looked up): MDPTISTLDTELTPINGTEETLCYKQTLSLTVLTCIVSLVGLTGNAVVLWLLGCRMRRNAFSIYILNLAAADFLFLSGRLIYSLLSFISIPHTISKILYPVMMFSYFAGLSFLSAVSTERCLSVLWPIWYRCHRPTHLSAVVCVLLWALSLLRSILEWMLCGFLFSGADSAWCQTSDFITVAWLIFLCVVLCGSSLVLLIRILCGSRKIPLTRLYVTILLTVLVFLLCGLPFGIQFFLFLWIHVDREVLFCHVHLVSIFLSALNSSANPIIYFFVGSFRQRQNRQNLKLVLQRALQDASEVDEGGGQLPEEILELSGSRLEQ
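Material: MrgX1-expressing HEK293 cells / Dosing: compound as first of three additions / Incubation: overnight seeding, then 1 h dark dye loading / Signal: Fluo-4 NW calcium fluorescence / Evaluation: B-scored fluorescence response ratio / Benchmarks: positive and negative control wells on each plate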
RGS4 pot = RGS4 potentiation or activation | B-score at 10 µM | HEK293 M3R/inducible RGS4, carbachol calcium flux Fluo4; hits give low values | hit rate 0.92% among 310,000;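 active = B-score of the integrated calcium signal more than 4 SD below the library mean, with starting fluorescence not abnormally high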;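 note: negative B-score means reduced calcium response which marks RGS4 activation or potentiation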
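Assay system: HEK293 FlpIn-TREx cells, stable M3R, doxycycline-inducible RGS4 / Probe or stimulus: carbachol, ECmax concentration / Times: overnight RGS4 induction, 30 min dye load 37 °C, 20 min compound RT / Signal: kinetic calcium fluorescence imaging with Fluo4-AM dye, 2 µM / Measure: Agonist-evoked peak-minus-minimum fluorescence over baseline, integrated ratio, B score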
MrgX1 antag = human MrgX1 receptor antagonism, primary screen. MRGX1-HEK293 calcium flux, Fluo-4, BAM8-22 antagonism; hits give low values. Q96LB2. hit rate 1.3% among 310,000. B-score at 10 µM;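 active = calcium-response B-score plate-corrected more than 3 library SD below zero, starting fluorescence within 5 deviations, no agonist response on first addition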;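 note: peak minus trough fluorescence over baseline after final BAM8-22 challenge near maximal dose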
MrgX1 allo act = allosterically activates human MrgX1 receptor signaling; Q96LB2; MrgX1-HEK293, Fluo-4 calcium flux, FDSS; hits give high values; B-score at 10 µM; hit rate 0.63% among 310,000;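 active = plate-corrected calcium response at least 3 library SD above typical, normal starting fluorescence, not activating the receptor alone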;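 note: compound read alongside a low EC10 to EC30 dose of BAM8-22 agonist; peak minus trough fluorescence over baseline measured at the second addition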
RGS4 block = human RGS4 inhibition; P49798; HEK293 M3R/RGS4 inducible, Fluo-4 calcium flux; hits give high values; triggered by carbachol at its EC20; hit rate 0.45% among 310,000; B-score at 10 µM;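 active = B-score, a plate-corrected calcium signal, over three deviations above library mean, with baseline fluorescence within five deviations of library mean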;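 note: RGS4 expression induced by doxycycline in cells with stable M3 receptor; B-score is computed from the integrated fluorescence ratio over baseline after carbachol; higher B-score means a larger calcium signal and so more RGS4 inhibition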
Target sequence (P49798 whole entry, looked up): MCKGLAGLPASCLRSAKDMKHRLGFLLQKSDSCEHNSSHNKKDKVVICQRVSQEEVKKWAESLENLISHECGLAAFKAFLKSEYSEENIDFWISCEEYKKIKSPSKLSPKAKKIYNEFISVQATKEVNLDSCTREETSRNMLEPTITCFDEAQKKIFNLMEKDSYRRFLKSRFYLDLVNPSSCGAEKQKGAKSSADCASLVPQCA
KCC2 secondary = confirmation of human KCC2 transport modulators; shares compounds with KCC2 mod; HEK293-KCC2, thallium flux, FluoZin2 fluorescence; hits give high values; normalised thallium flux (F/F0 slope) at 10 µM; hit rate 15% among 3,700; AID 1713;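 active = thallium flux slope above the same plate's solvent-only control mean plus 3 SD; inconclusive = the two replicate wells disagree; inactive = no significant difference from solvent-only control wells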
KCC2 bumet counter = thallium flux persisting under bumetanide in KCC2 cells, counter-screen secondary assay | normalized thallium flux at 10 µM | HEK293-KCC2 + bumetanide/ouabain, thallium flux FluoZin2; hits give high values | shares compounds with KCC2 mod | hit rate 49% among 3,700;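 active = thallium entry rate above the same plate's blocked-transporter control wells by more than 3 SD; inconclusive = the two repeat wells disagree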;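 note: raw slope of fluorescence over initial fluorescence between 10 and 20 s after thallium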
KCC2 secondary2 = confirmation of human KCC2 transport modulators | HEK293-KCC2, thallium flux FluoZin2 fluorescence; actives lie on both sides; F/F0 rise rate, 10–20 s post-thallium | shares compounds with KCC2 mod | AID 1715 | hit rate 23% among 3,700 | normalized thallium flux at 10 µM;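 active = thallium flux slope more than 3 SD above or below the plate's solvent-only control mean, mostly below; inconclusive = the two repeat wells disagreed; inactive = no significant shift from solvent-only controls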;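 note: raw slope with 0.1% DMSO as baseline and bumetanide as block control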
HEK counter1 = acts in parental HEK cells, KCC2 counter-screen. thallium flux rate (normalised fluorescence) at 10 µM. hit rate 46% among 3,700. AID 1716. shares compounds with KCC2 mod. HEK293 parental cells, thallium flux FluoZin2, ouabain; baseline-ratio fluorescence slope, 10–20 s after thallium;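 active = thallium flux rate significantly above the same plate's solvent-only control wells, beyond their mean plus 3 SD; inconclusive = the two replicate wells gave conflicting results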
KCC2 retest ouab = modulates human KCC2 on retest with ouabain; shares compounds with KCC2 mod; HEK293-KCC2, thallium flux FluoZin2 fluorescence; bidirectional: low = inhibitor, high = activator; raw Tl+ flux slope (below DMSO = inhibition, above = activation) at 10 µM; hit rate 48% among 3,700; AID 1717;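 active = thallium flux slope beyond 3 SD from same-plate DMSO control mean in most replicates, usually higher, sometimes lower; inconclusive = repeat tests gave conflicting results; inactive = no significant difference from controls in most replicates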;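 note: slope of initial-normalized fluorescence between seconds 10 and 20 after thallium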
HEK counter2 = acts in parental HEK cells, second KCC2 counter-screen | hit rate 33% among 3,700 | HEK293 parental, thallium flux FluoZin-2 fluorescence slope | thallium flux slope at 10 µM | shares compounds with KCC2 mod;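 active = thallium flux slope above the same plate's solvent-control mean plus 3 SD in both duplicate wells; inconclusive = duplicate wells that disagreed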;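 note: run without ouabain in cells lacking the KCC2 cotransporter; slope of fluorescence scaled to its starting value between 10 and 20 s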
Starred values were filed as active, the others as inactive; i = inactive; ? = inconclusive; . = no result given.

SMILES | KCC2 mod | MrgX1 agonist | RGS4 pot | MrgX1 antag | MrgX1 allo act | RGS4 block | KCC2 secondary | KCC2 bumet counter | KCC2 secondary2 | HEK counter1 | KCC2 retest ouab | HEK counter2
COc1ccc(-n2c(SCC(=O)/C(C#N)=C(\C)N)nc3ccccc3c2=O)cc1OC | -0.232 | i | i | i | i | i | . | . | . | . | . | .
O=C(NC1CCSc2ccccc21)c1ccc(C(F)(F)F)cc1 (configuration not stated) | . | i | i | i | i | i | . | . | . | . | . | .
COc1cc(/C=N/Nc2cccc(C)c2)ccc1OC(=O)c1ccco1 | -0.485 | i | i | i | i | i | . | . | . | . | . | .
CC1N(C(=O)N2CCOCC2)CCN1S(=O)(=O)c1ccc(Cl)cc1 (configuration not stated) | . | i | i | i | i | i | . | . | . | . | . | .
CC(C)CN(C(=O)c1cccc(S(=O)(=O)N2CCN(c3ccc(F)cc3)CC2)c1)C1CCS(=O)(=O)C1 (configuration not stated) | . | i | i | i | i | i | . | . | . | . | . | .
Cc1cccc(NC(=S)NNC(=O)c2csc(C)c2)c1 | 4.5* | i | i | i | i | i | ? | 0.0188* | 0.0353 | 0.0173* | ? | 0.0195*
O=C(CSc1ccccn1)Nc1cccc(NC(=O)CSc2ccccn2)n1 | . | i | i | i | i | i | ? | ? | 0.0319 | 0.00698 | 0.0205 | 0.0101
O=c1c2cc(N3CCOCC3)ccc2[nH]c(=S)n1CCCN1CCCCCC1 | 0.43 | i | i | i | i | i | . | . | . | . | . | .
Cc1ccc(C)c(Cn2nnc3c(=O)[nH]c(C(=O)NCc4ccco4)nc32)c1 | -5.7* | i | i | i | i | i | 0.00502 | 0.00502 | 0.0229* | 0.00617* | 0.0137* | ?
COc1ccc(-c2nc(CS(=O)CC(=O)N3CCOCC3)c(C)o2)cc1OC (configuration not stated) | . | i | i | i | i | i | . | . | . | . | . | .
COc1ccc(CCNC(=O)c2c(Cl)ccc(Cl)c2OC)cc1OC | . | i | i | i | i | i | . | . | . | . | . | .
N#Cc1c(Cl)nc(SCc2ccccc2)nc1-c1ccccc1 | -4.91* | i | . | i | i | . | 0.0055 | 0.00391 | 0.0236* | 0.00549* | 0.014* | 0.00834*
O=C(NCc1cccs1)c1nc2c(nnn2Cc2ccc(F)cc2)c(=O)[nH]1 | -2.27* | i | i | i | i | i | 0.00621 | ? | 0.0227* | 0.00694 | ? | 0.00934
Cc1ccc(NS(=O)(=O)c2c(C)ccc3nsnc23)c([N+](=O)[O-])c1 | . | i | i | i | i | i | . | . | . | . | . | .
Cc1ccc(NC(=S)N=Nc2c(O)[nH]c3ccccc23)cc1 | 4.3* | i | i | i | i | i | 0.00762 | 0.018* | 0.0326 | 0.0199* | 0.032* | 0.013*
CSc1nnc(-c2cnccn2)n1CCCN1CCCC1=O | 8.24* | i | i | i | i | i | 0.00728 | 0.00435 | 0.0319 | 0.00743 | 0.0198 | 0.01
